In the library only some 1.2% were active in any assay of this set; here they are far more common.
FN deposit inh = fibronectin deposition inhibition; AH1F fibroblasts, Alexa488-fibronectin deposition fluorescence, overnight; hit rate 0.086% among 350,000; inhibition, % at 12.6 µM;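 active = mean inhibition across replicates of 30% or more, regardless of how many single replicates reach that level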;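 note: positive control wells lacked labelled fibronectin entirely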
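Material: AH1F fibroblast monolayer depositing Alexa488-labelled fibronectin into matrix / Amount: 10000 AH1F cells per well / Signal: fluorescence 485/525 nm / Medium: DMEM, 2% serum / Compound: single dose, pinned / Incubation: 1 h cell adhesion before compound, then overnight fibronectin incubation / Reagent: Alexa488-FN, 24 nM final / Read-out: inhibition of fibronectin deposition signal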
SR-BI HDL uptake = inhibitors of mouse SR-BI mediated HDL lipid uptake; Q61009; ldlA[mSR-BI] CHO cells, DiI-HDL uptake fluorescence, 3 h; inhibition, % at 12.5 µM; hit rate 0.96% among 320,000; AID 488896;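 active = mean replicate inhibition of at least 70% and a set share of replicates each scoring 70 or more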;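 note: 0% = median of neutral control wells and 100% = median of positive control wells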
Target sequence (Q61009 whole entry, looked up): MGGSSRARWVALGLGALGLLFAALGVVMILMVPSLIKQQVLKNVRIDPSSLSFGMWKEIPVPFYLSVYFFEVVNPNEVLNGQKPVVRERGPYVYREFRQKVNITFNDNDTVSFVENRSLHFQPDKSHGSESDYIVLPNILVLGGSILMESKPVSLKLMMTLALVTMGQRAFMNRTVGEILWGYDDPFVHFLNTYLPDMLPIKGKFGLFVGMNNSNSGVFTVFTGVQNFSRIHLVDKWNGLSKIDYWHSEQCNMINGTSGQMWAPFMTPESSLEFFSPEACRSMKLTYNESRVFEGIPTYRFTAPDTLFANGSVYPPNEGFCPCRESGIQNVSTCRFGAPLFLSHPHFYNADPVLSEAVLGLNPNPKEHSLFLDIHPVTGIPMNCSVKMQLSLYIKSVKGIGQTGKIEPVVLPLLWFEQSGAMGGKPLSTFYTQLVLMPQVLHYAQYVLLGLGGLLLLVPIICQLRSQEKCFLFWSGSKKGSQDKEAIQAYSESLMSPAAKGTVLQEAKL
SR-BI DiI-HDL act = SR-BI HDL lipid transfer activation; hit rate 0.096% among 320,000; CHO ldlA[mSR-BI] cells, DiI-HDL uptake fluorescence, 3 h; 100 = double the neutral-control signal; activation, % at 12.5 µM;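 active = mean replicate activation of at least 60% and every replicate at or above 60%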;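 note: 0% = median plate neutral-control signal and 100% = twice that signal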
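Test system: SR-BI-overexpressing, LDLR-lacking CHO cells; Also added: labelled HDL, 10 µg/mL; Measured by: bottom-read cell fluorescence after medium removal, ex 550/em 595 nm; Timing: 3 h uptake period with compound, 37 °C; Buffer or medium: F12, 0.5% BSA, 25 mM HEPES; Doses: single compound concentration, delivered by pin transfer.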
CaV13 ICDI inh = Disruptors of the CACNA1D IQ motif to Ca2+-dependent inactivation inhibitor domain association, primary screening, Förster resonance energy transfer in intact living …; AID 743397; inhibition, % at 12.3 µM; HEK cells, CFP/YFP FRET ICDI-IQ, plate reader, 10 min; percent FRET-ratio fall versus neutral wells; hit rate 0.098% among 340,000;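 active = mean replicate inhibition of at least 30% and at least 1% of replicates passing that level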;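 note: 0% = median of the neutral control wells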
Efflux pump inh = inhibitors of Candida antifungal efflux pumps expressed in yeast; S. cerevisiae Candida pump triplex, Nile Red efflux; inhibition, % at 10 µM; hit rate 0.44% among 330,000; AID 485275;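 active = plate passing quality check with inhibition over a set limit, or well fluorescence over plate mean plus 4 SD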;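 note: Nile Red retained in pooled yeast measured as flow cytometry median fluorescence; 0% = buffer negative control and 100% = Enniatin B positive control; higher means more Nile Red kept so more efflux inhibition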
Starred values were filed as active, the others as inactive; i = inactive; x = not tested or not shown.

SMILES	FN deposit inh	SR-BI HDL uptake	SR-BI DiI-HDL act	CaV13 ICDI inh	Efflux pump inh
CC(C)NC(=O)N(C)C[C@H]1OCCCC[C@H](C)Oc2ccc(NS(=O)(=O)c3ccc(F)cc3)cc2C(=O)N([C@H](C)CO)C[C@H]1C	-7.8	x	x	x	x
CO[C@H]1CN(C)C(=O)c2cc(NC(=O)C3CC3)ccc2OC[C@@H](C)N(C)C[C@H]1C	-6.4	x	x	x	x
C[C@H]1CN([C@@H](C)CO)C(=O)c2cc(Br)cnc2O[C@H]1CN(C)S(=O)(=O)c1ccc(F)cc1	-18.1	x	x	x	x
COc1cc(C(=O)Nc2ccc3c(c2)CCCN3C(=O)c2ccco2)c([N+](=O)[O-])cc1OC	-7.6	76.0*	-76.0	-6.1	0.1
CC(=O)Nc1cccc2c1O[C@@H](CN(C)C(=O)NC(C)C)[C@@H](C)CN(C)C2=O	-4.6	x	x	x	x
Nc1ccc(C(=O)N/N=C\c2cc(N=Nc3cccc4ccccc34)ccc2O)cc1	13.0	122.2*	-122.3	-5.3	-0.1
NC(=S)NN=C1c2cc(S(=O)(=O)N3CCOCC3)ccc2-c2ccc(S(=O)(=O)N3CCOCC3)cc21	-5.0	24.4	-24.4	-11.1	-0.2
COc1ccccc1-c1cnc2c(c1)C(=O)N([C@@H](C)CO)C[C@@H](C)[C@@H](CN(C)Cc1ccncc1)O2	-2.4	x	x	x	x
COc1ccc(Br)cc1/C=C/C(=O)c1ccc(NC(C)=O)cc1	9.5	76.5*	-76.5	-2.3	-0.5
CCN(CC)C(=O)Cn1cc(C(=O)C(=O)Nc2ccc3c(c2)OCCO3)c2ccccc21	-2.8	77.0*	-76.9	-10.0	-3.1
O=C(C[C@H]1CC[C@@H]2[C@H](COC[C@H](O)CN2S(=O)(=O)c2cccc(F)c2)O1)Nc1ccccc1	-0.8	x	x	x	x
COc1cccc(N=Nc2ccc3ccccc3c2O)c1	-11.1	71.8*	-71.8	-4.1	0.3
O=C(NC(=S)NNC(=O)c1ccccc1O)c1ccco1	7.3	109.7*	-109.7	-4.0	-0.3
Cc1cccc(NC(=O)c2ccc(S(=O)(=O)N3CCCCC3)cc2)n1	38.1*	9.1	-9.1	-3.5	0.3
C[C@@H]1CN([C@@H](C)CO)C(=O)c2cc(C3=CCCC3)cnc2O[C@@H]1CN(C)Cc1cccnc1	6.1	x	x	x	x
O=[N+]([O-])c1c(Nc2cccc(O)c2)cc(Cl)c2nonc12	35.0*	-10.9	10.9	-15.9	-0.2
C[C@H](CO)N1C[C@H](C)[C@@H](CN(C)C(=O)C2CC2)Oc2cc(C3=CCCC3)ccc2S1(=O)=O	-16.9	x	x	x	x
CCOc1nc(Nc2ccc(OC)c(Cl)c2)nc(N2CCN(c3ccc(OC)cc3)CC2)n1	x	78.9*	-78.9	-0.8	-0.1
COc1cccc(CC(=O)Nc2ccccc2C(=O)N2CCOCC2)c1	x	-71.3	71.3*	-9.0	0.8
C[C@@H]1CCCCO[C@@H](CN(C)S(=O)(=O)c2cccs2)[C@H](C)CN([C@H](C)CO)C(=O)c2cc(NC(=O)Nc3ccccc3)ccc2O1	-3.4	x	x	x	x
O=C(C[C@@H]1C=C[C@H](NC(=O)C2CC2)[C@H](CO)O1)Nc1nccs1	8.6	x	x	x	x
CCN1C(=O)C(CC(=O)Nc2ccccc2)S/C1=N\c1ccccn1 (configuration not stated)	-3.4	78.0*	-78.0	-0.3	-0.1
COc1ccccc1CNC(=O)C[C@H]1CC[C@@H]2[C@H](COc3ccc(NC(=O)Nc4ccc(F)c(F)c4)cc3C(=O)N2C)O1	2.5	x	x	x	x
O=C(NC(=S)NNC(=O)c1cc2ccccc2cc1O)c1ccco1	3.2	146.4*	-146.5	0.1	0.2
COc1ccc(C(=O)Nc2nc3cc(OC)c(OC)cc3c(=O)[nH]2)cc1	5.7	85.9*	-85.9	-5.2	0.0
SMILES	FN deposit inh	SR-BI HDL uptake	SR-BI DiI-HDL act	CaV13 ICDI inh	Efflux pump inh
C[C@@H]1C/C=C\C[C@H](c2ccc3c(c2)OCO3)NC(=O)[C@@H](c2ccccc2)CC(=O)N1	-10.9	x	x	x	x
COc1ccc(/C=c2\s/c(=C/C(=O)c3ccc(C)cc3)[nH]c2=O)cc1OC	-2.5	74.3*	-74.3	-10.5	0.2
CO[C@@H]1CN(C)C(=O)c2cc(NC(=O)NC(C)C)ccc2OC[C@H](C)N(Cc2cncnc2)C[C@@H]1C	-2.1	x	x	x	x
O=S(=O)(c1ccc(F)cc1)N1CCN(CC(O)COCc2cccs2)CC1 (configuration not stated)	2.1	-1.1	1.1	-5.6	-0.1
CC1=C(C(=O)OCC(Cl)(Cl)Cl)N2C(=O)C(NC(=O)Cc3ccccc3)C2SC1 (configuration not stated)	3.1	77.5*	-77.5	-3.9	0.1
CCOC(=O)c1c(C)[nH]c(C(=O)N/N=C/c2cc([N+](=O)[O-])ccc2O)c1C	3.8	85.8*	-85.8	-2.4	-0.2

Screening results (PubChem)
